ChEMBL document CHEMBL1795311, “Synthesis, antiproliferative activity, and mechanism of action of a series of 2-{[(2E)-3-phenylprop-2-enoyl]amino}benzamides” (Eur J Med Chem, 2011)
Values belong to the molecule of their own block, whether it stands above or below them.

How the values were obtained:
K562 [1] = assay: Antiproliferative activity against human K562 cells at 10 uM after 48 hrs by trypan blue assay; type: functional; details: K562, 48 h, read-out: GI
K562 [2] = assay: Growth inhibition of human K562 cells after 48 hrs by trypan blue assay; type: functional, cell-based; details: K562, 48 h
MOLT-4 = assay: Growth inhibition of human MOLT4 cells after 48 hrs by SRB assay; type: functional; details: MOLT-4, 48 h
In short: (§1)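 NCI DTP panel cells grown in RPMI 1640 with 5% FBS and 2 mM L-glutamine, preincubated 24 h, then given five concentrations (10-fold or ½-log dilutions from DMSO stock) for 48 h at 37 °C. Cells fixed with TCA, stained with SRB, absorbance read at 515 nm, with time-zero plates as reference.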

786-0 = assay: Growth inhibition of human 786-0 cells after 48 hrs by SRB assay; type: functional; details: 786-0, 48 h; in short: as §1
OVCAR-5 = assay: Growth inhibition of human OVCAR5 cells after 48 hrs by SRB assay; type: functional; details: OVCAR-5, 48 h; in short: as §1
SNB-75 = assay: Growth inhibition of human SNB75 cells after 48 hrs by SRB assay; type: functional; details: SNB-75, 48 h
In short: (§2)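 Run by the NCI Developmental Therapeutics Program: cells in RPMI 1640 with 5% FBS and 2 mM L-glutamine, plated at 5000–40,000 cells/well and grown 24 h before dosing. Drug (DMSO stock) given at five concentrations for 48 h at 37 °C, 5% CO2. Adherent cells fixed with cold TCA, stained with 0.4% SRB and read at 515 nm. GI50, TGI and LC50 taken from the time-zero, control and treated absorbances.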

SN12C = assay: Growth inhibition of human SN12C cells after 48 hrs by SRB assay; type: functional; in short: as §2
HT-29 = assay: Growth inhibition of human HT-29 cells after 48 hrs by SRB assay; type: functional; details: HT-29, 48 h; in short: as §1
SK-OV-3 = assay: Growth inhibition of human SKOV3 cells after 48 hrs by SRB assay; type: functional; details: SK-OV-3, 48 h; in short: as §2
HCT-116 = assay: Growth inhibition of human HCT116 cells after 48 hrs by SRB assay; type: functional; details: HCT-116, 48 h; in short: as §1
Malme-3M = assay: Growth inhibition of human MALME-3M cells after 48 hrs by SRB assay; type: functional; in short: as §1
OVCAR-3 = assay: Growth inhibition of human OVCAR3 cells after 48 hrs by SRB assay; type: functional; details: OVCAR-3, 48 h; in short: as §1
RXF 393 = assay: Growth inhibition of human RXF393 cells after 48 hrs by SRB assay; type: functional; details: RXF 393, 48 h; in short: as §1
RPMI-8226 = assay: Growth inhibition of human RPMI8226 cells after 48 hrs by SRB assay; type: functional; details: RPMI-8226, 48 h; in short: as §1
SF-539 = assay: Growth inhibition of human SF539 cells after 48 hrs by SRB assay; type: functional; details: SF-539, 48 h; in short: as §1
K562 [3] = assay: Growth inhibition of human K562 cells after 48 hrs by SRB assay; type: functional; details: K562, 48 h; in short: as §1
MCF7 = assay: Growth inhibition of human MCF7 cells after 48 hrs by SRB assay; type: functional; details: MCF7, 48 h; in short: as §1
PC-3 = assay: Growth inhibition of human PC3 cells after 48 hrs by SRB assay; type: functional; details: PC-3, 48 h; in short: as §1
HOP-92 = assay: Growth inhibition of human HOP92 cells after 48 hrs by SRB assay; type: functional; details: HOP-92, 48 h; in short: as §1
SF-268 = assay: Growth inhibition of human SF268 cells after 48 hrs by SRB assay; type: functional; details: SF-268, 48 h; in short: as §1
HCT-15 = assay: Growth inhibition of human HCT15 cells after 48 hrs by SRB assay; type: functional; details: HCT-15, 48 h; in short: as §1
SK-MEL-5 = assay: Growth inhibition of human SK-MEL-5 cells after 48 hrs by SRB assay; type: functional; details: SK-MEL-5, 48 h; in short: as §2
UACC-62 = assay: Growth inhibition of human UACC62 cells after 48 hrs by SRB assay; type: functional; details: UACC-62, 48 h; in short: as §2
T47D = assay: Growth inhibition of human T47D cells after 48 hrs by SRB assay; type: functional; in short: as §2
HOP-62 = assay: Growth inhibition of human HOP62 cells after 48 hrs by SRB assay; type: functional; details: HOP-62, 48 h; in short: as §1
NCI-H226 = assay: Growth inhibition of human NCI-H226 cells after 48 hrs by SRB assay; type: functional; details: NCI-H226, 48 h; in short: as §1
SK-MEL-28 = assay: Growth inhibition of human SK-MEL-28 cells after 48 hrs by SRB assay; type: functional; details: SK-MEL-28, 48 h; in short: as §2
KM12 = assay: Growth inhibition of human KM12 cells after 48 hrs by SRB assay; type: functional; details: KM12, 48 h; in short: as §1
U-251 = assay: Growth inhibition of human U251 cells after 48 hrs by SRB assay; type: functional; details: U-251, 48 h; in short: as §2
A498 = assay: Growth inhibition of human A498 cells after 48 hrs by SRB assay; type: functional; details: A498, 48 h; in short: as §1
MDA-MB-435 = assay: Growth inhibition of human MDA-MB-435 cells after 48 hrs by SRB assay; type: functional; details: MDA-MB-435, 48 h; in short: as §1
ACHN = assay: Growth inhibition of human ACHN cells after 48 hrs by SRB assay; type: functional; in short: as §1
NCI-H23 = assay: Growth inhibition of human NCI-H23 cells after 48 hrs by SRB assay; type: functional; details: NCI-H23, 48 h; in short: as §1
CAKI-1 = assay: Growth inhibition of human Caki1 cells after 48 hrs by SRB assay; type: functional; details: CAKI-1, 48 h; in short: as §1
[4] = Growth inhibition of human Hs 578T cells after 48 hrs by SRB assay; type: functional; in short: as §1
SNB-19 = assay: Growth inhibition of human SNB19 cells after 48 hrs by SRB assay; type: functional; details: SNB-19, 48 h; in short: as §2
CCRF-CEM = assay: Growth inhibition of human CCRF-CEM cells after 48 hrs by SRB assay; type: functional; in short: as §1
A549 = assay: Growth inhibition of human A549 cells after 48 hrs by SRB assay; type: functional; details: A549, 48 h; in short: as §1
TK-10 = assay: Growth inhibition of human TK10 cells after 48 hrs by SRB assay; type: functional; details: TK-10, 48 h; in short: as §2
NCI-H460 = assay: Growth inhibition of human NCI-H460 cells after 48 hrs by SRB assay; type: functional; details: NCI-H460, 48 h; in short: as §1
BT-549 = assay: Growth inhibition of human BT549 cells after 48 hrs by SRB assay; type: functional; details: BT-549, 48 h; in short: as §1
SF-295 = assay: Growth inhibition of human SF295 cells after 48 hrs by SRB assay; type: functional; details: SF-295, 48 h; in short: as §1
EKVX = assay: Growth inhibition of human EKVX cells after 48 hrs by SRB assay; type: functional; in short: as §1
NCI/ADR-RES = assay: Growth inhibition of human NCI/ADR-RES cells after 48 hrs by SRB assay; type: functional; in short: as §1
DU-145 = assay: Growth inhibition of human DU145 cells after 48 hrs by SRB assay; type: functional; details: DU-145, 48 h; in short: as §1
COLO 205 = assay: Growth inhibition of human COLO205 cells after 48 hrs by SRB assay; type: functional; details: COLO 205, 48 h; in short: as §1
MDA-MB-468 = assay: Growth inhibition of human MDA-MB-468 cells after 48 hrs by SRB assay; type: functional; details: MDA-MB-468, 48 h; in short: as §1
SW-620 = assay: Growth inhibition of human SW620 cells after 48 hrs by SRB assay; type: functional; details: SW-620, 48 h; in short: as §2
M14 = assay: Growth inhibition of human M14 cells after 48 hrs by SRB assay; type: functional; details: M14, 48 h; in short: as §1
HL-60 = assay: Growth inhibition of human HL60 cells after 48 hrs by SRB assay; type: functional; details: HL-60, 48 h; in short: as §1
MDA-MB-231 = assay: Growth inhibition of human MDA-MB-231 cells after 48 hrs by SRB assay; type: functional; details: MDA-MB-231, 48 h; in short: as §1
LOX IMVI = assay: Growth inhibition of human LOXIMVI cells after 48 hrs by SRB assay; type: functional; in short: as §1
UO-31 = assay: Growth inhibition of human UO31 cells after 48 hrs by SRB assay; type: functional; details: UO-31, 48 h; in short: as §2

- IC50 (K562 [2]): 8.1 µM
Compound: NC(=O)c1cc(Br)ccc1NC(=O)/C=C/c1ccccc1Cl
- inhibition of growth at 10 µM (K562 [1]): 59%

- IC50 (K562 [2]): > 10 µM
Compound: NC(=O)c1cc(Cl)ccc1NC(=O)/C=C/c1cccc(Cl)c1
- inhibition of growth at 10 µM (K562 [1]): 28.2%

- IC50 (K562 [2]): > 10 µM
Compound: NC(=O)c1cc(Cl)ccc1NC(=O)/C=C/c1ccc(Cl)cc1
- inhibition of growth at 10 µM (K562 [1]): 31%

- IC50 (K562 [2]): > 10 µM
Compound: NC(=O)c1cc(Cl)ccc1NC(=O)/C=C/c1cccc(Br)c1
- inhibition of growth at 10 µM (K562 [1]): 27%

- IC50 (K562 [2]): > 10 µM
Compound: Cc1ccccc1/C=C/C(=O)Nc1ccc(I)cc1C(N)=O
- inhibition of growth at 10 µM (K562 [1]): 26.3%

- IC50 (K562 [2]): > 10 µM
Compound: NC(=O)c1cc(Br)ccc1NC(=O)/C=C/c1ccccc1Br
- inhibition of growth at 10 µM (K562 [1]): 46.2%

- IC50 (K562 [2]): 7.4 µM
Compound: NC(=O)c1cc(Cl)ccc1NC(=O)/C=C/c1ccccc1Cl
- inhibition of growth at 10 µM (K562 [1]): 58%

- IC50 (K562 [2]): > 10 µM
Compound: NC(=O)c1cc(Br)ccc1NC(=O)/C=C/c1ccc(Cl)cc1
- inhibition of growth at 10 µM (K562 [1]): 22%

- IC50 (K562 [2]): > 10 µM
Compound: Cc1ccc(/C=C/C(=O)Nc2ccc(Br)cc2C(N)=O)cc1
- inhibition of growth at 10 µM (K562 [1]): 45.9%

- GI50 (MOLT-4): 1.86 µM
- GI50 (786-0): 1.76 µM
- GI50 (OVCAR-5): 2.92 µM
- IC50 (K562 [2]): 5 µM
- GI50 (HT-29): 0.527 µM
- GI50 (SK-OV-3): 1.41 µM
- GI50 (HCT-116): 0.663 µM
- GI50 (OVCAR-3): 0.349 µM
- GI50 (RPMI-8226): 1.03 µM
- GI50 (K562 [3]): 0.415 µM
- GI50 (MCF7): 0.569 µM
- GI50 (PC-3): 0.684 µM
- GI50 (HCT-15): 1.04 µM
- GI50 (SK-MEL-5): 0.435 µM
- GI50 (T47D): 1.57 µM
- GI50 (NCI-H226): 2.61 µM
- GI50 (SK-MEL-28): 0.839 µM
- GI50 (U-251): 0.887 µM
- GI50 (MDA-MB-435): 0.231 µM
- GI50 (ACHN): 3.36 µM
- GI50 (NCI-H23): 1.09 µM
- GI50 (CCRF-CEM): 0.429 µM
- GI50 (A549): 1.02 µM
- GI50 (NCI-H460): 0.662 µM
- GI50 (BT-549): 1.41 µM
- GI50 (DU-145): 0.935 µM
- GI50 (COLO 205): 0.917 µM
- GI50 (MDA-MB-468): 0.279 µM
- GI50 (SW-620): 0.705 µM
- GI50 (HL-60): 0.346 µM
- GI50 (MDA-MB-231): 2.19 µM
Compound: NC(=O)c1cc(Br)ccc1NC(=O)/C=C/c1ccccc1
- inhibition of growth at 10 µM (K562 [1]): 62.4%
- GI50 (SNB-75): 2.07 µM
- GI50 (SN12C): 2.96 µM
- GI50 (Malme-3M): 1.21 µM
- GI50 (RXF 393): 0.444 µM
- GI50 (SF-539): 0.819 µM
- GI50 (HOP-92): 1.96 µM
- GI50 (SF-268): 1.83 µM
- GI50 (UACC-62): 0.782 µM
- GI50 (HOP-62): 1.51 µM
- GI50 (KM12): 0.739 µM
- GI50 (A498): 1.7 µM
- GI50 (CAKI-1): 1.34 µM
- GI50 [4]: 0.624 µM
- GI50 (SNB-19): 2 µM
- GI50 (TK-10): 2.67 µM
- GI50 (SF-295): 0.625 µM
- GI50 (EKVX): 2.41 µM
- GI50 (NCI/ADR-RES): 0.4 µM
- GI50 (M14): 0.482 µM
- GI50 (LOX IMVI): 3.27 µM
- GI50 (UO-31): 1.85 µM
